# In ChEMBL document CHEMBL1132976, “Biarylcarbamoylindolines are novel and selective 5-HT(2C) receptor inverse agonists: identification of 5-methyl-1-[[2-[(2-methyl-3-pyridyl)oxy]- 5-pyridyl]carbamoyl]-6-trifluoromethylindoline (SB-243213) as a potential antidepressant/anxiolytic agent” (J Med Chem, 2000):
# pIC50, pKi: −log10 of the molar value. Activity calls are given as the source filed them. The calls are words filed in the database; no cut-off is given here.
# Key:
# [1] = target: T1, 5-hydroxytryptamine receptor 2A (Homo sapiens, UniProt P28223); experiment: Displacement of [3H]ketanserin from human 5-hydroxytryptamine 2A receptor expressed in HEK293 cells; compound is insoluble; type: cell-based
# Outline: (§1)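 Competition binding at human cloned receptors expressed in HEK 293 cells. Radioligands: [3H]ketanserin for 5-HT2A, [3H]5-HT for 5-HT2B, [3H]mesulergine for 5-HT2C. Values are pKi, given as the mean of at least two determinations, each within 0.2 log unit of the mean.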
# [2] = target: T2, 5-hydroxytryptamine receptor 2C (Homo sapiens) (UniProt P28335); experiment: Displacement of [3H]mesulergine from human 5-hydroxytryptamine 2C receptor expressed in HEK293 cells; compound insoluble; type: cell-based; outline: as §1
# T2 sequence (whole entry): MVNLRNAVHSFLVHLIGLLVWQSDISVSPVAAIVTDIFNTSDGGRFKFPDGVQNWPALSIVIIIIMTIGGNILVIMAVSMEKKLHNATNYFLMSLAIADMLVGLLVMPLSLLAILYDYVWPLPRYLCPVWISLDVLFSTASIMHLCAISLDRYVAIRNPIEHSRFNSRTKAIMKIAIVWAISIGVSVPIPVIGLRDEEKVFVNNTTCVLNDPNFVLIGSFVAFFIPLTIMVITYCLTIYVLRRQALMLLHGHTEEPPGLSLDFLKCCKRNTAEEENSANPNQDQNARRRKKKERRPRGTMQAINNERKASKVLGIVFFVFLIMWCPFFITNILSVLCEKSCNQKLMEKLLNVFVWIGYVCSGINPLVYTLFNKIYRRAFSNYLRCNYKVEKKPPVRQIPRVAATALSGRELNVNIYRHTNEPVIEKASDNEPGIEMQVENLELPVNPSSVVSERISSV
# [3] = target: T3, 5-hydroxytryptamine receptor 2B (Homo sapiens, UniProt P41595); experiment: Displacement of [3H]5-HT from human 5-hydroxytryptamine 2B receptor expressed in HEK293 cells; compound is insoluble; type: cell-based; outline: as §1
# [4] = target: T1, 5-hydroxytryptamine receptor 2A; experiment: Binding affinity towards human cloned 5-hydroxytryptamine receptor 2A in HEK293 cells, using [3H]ketanserin as radioligand.; type: cell-based; outline: as §1
# [5] = target: T4, 5-hydroxytryptamine receptor 2C (Homo sapiens, UniProt P28335); experiment: Binding affinity towards human cloned 5-hydroxytryptamine receptor 2C in HEK293 cells, using [3H]mesulergine as radioligand.; type: cell-based; outline: as §1
# T4 sequence (P28335 whole entry): T2 sequence (whole entry)
# [6] = target: T3, 5-hydroxytryptamine receptor 2B; experiment: Binding affinities towards human cloned 5-hydroxytryptamine 2B receptor in HEK293 cells using [3H]5-HT as radioligand.; type: cell-based; outline: as §1
# Cytochrome P450 2C9 = Cytochrome P450 2C9 (Homo sapiens, UniProt P11712); experiment: Inhibition of heterologously expressed human cytochrome P450 2C9; type: ADME
# Cytochrome P450 2D6 = Cytochrome P450 2D6 (Homo sapiens, UniProt P10635); experiment: Inhibition of heterologously expressed human cytochrome P450 2D6; type: ADME
# Cytochrome P450 2C19 = Cytochrome P450 2C19 (Homo sapiens, UniProt P33261); experiment: Inhibition of heterologously expressed human cytochrome P450 2C19; type: ADME
# Cytochrome P450 3A4 = Cytochrome P450 3A4 (Homo sapiens, UniProt P08684); experiment: Inhibition of heterologously expressed human cytochrome P450 3A4; type: ADME
# Cytochrome P450 1A2 [7] = target: T5, Cytochrome P450 1A2 (Homo sapiens, UniProt P05177); experiment: Inhibition of heterologously expressed human cytochrome P450 1A2.; type: ADME
# T5 sequence (P05177 whole entry): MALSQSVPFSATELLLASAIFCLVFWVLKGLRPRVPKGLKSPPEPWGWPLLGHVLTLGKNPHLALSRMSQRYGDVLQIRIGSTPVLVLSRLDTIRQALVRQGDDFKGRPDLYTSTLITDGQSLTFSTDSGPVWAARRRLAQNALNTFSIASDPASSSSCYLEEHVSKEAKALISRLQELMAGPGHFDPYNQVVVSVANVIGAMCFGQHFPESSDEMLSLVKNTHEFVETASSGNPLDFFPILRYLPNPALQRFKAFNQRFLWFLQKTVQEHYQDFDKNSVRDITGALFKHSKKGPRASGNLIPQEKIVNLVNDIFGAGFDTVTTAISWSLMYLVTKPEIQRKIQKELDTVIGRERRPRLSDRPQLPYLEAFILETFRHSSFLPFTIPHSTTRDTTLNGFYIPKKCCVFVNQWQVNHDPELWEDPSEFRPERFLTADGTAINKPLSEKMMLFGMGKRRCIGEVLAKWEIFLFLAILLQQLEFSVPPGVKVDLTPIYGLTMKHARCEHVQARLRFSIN
# Outline: (§2)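 Heterologously expressed human CYP1A2 in an isoform-selective assay. Substrate: caffeine N3-demethylation at 500 µM, at the substrate Km.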
# Rattus norvegicus [8] = experiment: Dose required to reverse mCPP induced hypolocomotion in rat after oral administration.; type: functional; settings: read-out: ID50 (the source's name)
# Outline: (§3)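 Rat hypolocomotion model. The test compound was given orally, and mCPP was given at 7 mg/kg ip 30 min before the test. ID50 (mg/kg po) is the dose that reverses mCPP-induced hypolocomotion by 50%.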
# [9] = target: Serotonin 2 receptors; 5-HT2a & 5-HT2c (Homo sapiens) (UniProt P28223+P28335); experiment: Selectivity index determined from binding affinities of 5-HT2C and 5-HT2A.; type: protein assay
# [10] = target: Serotonin receptor (2b and 2c) (Homo sapiens) (UniProt P41595+P28335); experiment: Selectivity index determined from the binding affinities of 5-HT2C and 5-HT2B.; type: protein assay
# [11] = target: T3, 5-hydroxytryptamine receptor 2B; experiment: Displacement of [3H]5-HT from human 5-hydroxytryptamine 2B receptor expressed in HEK293 cells; type: cell-based; outline: as §1
# Rattus norvegicus [12] = experiment: Dose required to reverse mCPP induced hypolocomotion in rats after oral administration; NA=inactive; type: functional, organism-based; outline: as §3
# Cytochrome P450 1A2 [13] = target: T5, Cytochrome P450 1A2; experiment: Inhibition of heterologously expressed human cytochrome P450 1A2; type: ADME; outline: as §2
# Rattus norvegicus [14] = experiment: Dose required to reverse mCPP induced hypolocomotion in rats after oral administration; type: functional; outline: as §3
# Rattus norvegicus [15] = experiment: Dose required to reverse mCPP induced hypolocomotion in rats after oral administration; IA=inactive; type: functional, organism-based; outline: as §3
# T3 sequence (P41595 whole entry): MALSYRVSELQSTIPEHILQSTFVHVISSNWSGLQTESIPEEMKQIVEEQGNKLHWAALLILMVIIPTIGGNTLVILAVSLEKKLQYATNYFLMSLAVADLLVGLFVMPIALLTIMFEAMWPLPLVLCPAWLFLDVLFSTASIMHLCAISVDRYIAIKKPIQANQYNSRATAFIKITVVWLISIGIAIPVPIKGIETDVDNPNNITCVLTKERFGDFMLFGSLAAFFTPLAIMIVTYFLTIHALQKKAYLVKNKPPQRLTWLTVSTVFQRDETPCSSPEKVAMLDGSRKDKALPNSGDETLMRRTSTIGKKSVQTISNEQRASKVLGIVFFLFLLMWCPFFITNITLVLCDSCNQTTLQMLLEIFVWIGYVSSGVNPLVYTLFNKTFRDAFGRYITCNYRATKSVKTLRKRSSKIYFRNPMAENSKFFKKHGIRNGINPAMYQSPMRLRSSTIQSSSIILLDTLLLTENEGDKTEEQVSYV
# T1 sequence (P28223 whole entry): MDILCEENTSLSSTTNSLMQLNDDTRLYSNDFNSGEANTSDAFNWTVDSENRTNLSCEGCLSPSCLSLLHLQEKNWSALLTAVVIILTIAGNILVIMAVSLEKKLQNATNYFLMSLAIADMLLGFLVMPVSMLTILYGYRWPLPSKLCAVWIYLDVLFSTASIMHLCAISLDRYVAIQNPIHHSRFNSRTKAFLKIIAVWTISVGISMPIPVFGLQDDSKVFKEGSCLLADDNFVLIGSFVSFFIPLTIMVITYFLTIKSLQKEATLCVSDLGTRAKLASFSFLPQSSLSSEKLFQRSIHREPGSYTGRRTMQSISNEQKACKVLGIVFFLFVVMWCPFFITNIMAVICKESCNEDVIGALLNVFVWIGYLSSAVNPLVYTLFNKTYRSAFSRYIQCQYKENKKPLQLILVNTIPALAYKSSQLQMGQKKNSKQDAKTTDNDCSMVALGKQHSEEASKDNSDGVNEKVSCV
# Serotonin 2 receptors; 5-HT2a & 5-HT2c (Homo sapiens), sequence (P28223 whole entry, looked up, one chain of several): as the sequence (P28223 whole entry) above
# Cytochrome P450 2D6, sequence (P10635 whole entry): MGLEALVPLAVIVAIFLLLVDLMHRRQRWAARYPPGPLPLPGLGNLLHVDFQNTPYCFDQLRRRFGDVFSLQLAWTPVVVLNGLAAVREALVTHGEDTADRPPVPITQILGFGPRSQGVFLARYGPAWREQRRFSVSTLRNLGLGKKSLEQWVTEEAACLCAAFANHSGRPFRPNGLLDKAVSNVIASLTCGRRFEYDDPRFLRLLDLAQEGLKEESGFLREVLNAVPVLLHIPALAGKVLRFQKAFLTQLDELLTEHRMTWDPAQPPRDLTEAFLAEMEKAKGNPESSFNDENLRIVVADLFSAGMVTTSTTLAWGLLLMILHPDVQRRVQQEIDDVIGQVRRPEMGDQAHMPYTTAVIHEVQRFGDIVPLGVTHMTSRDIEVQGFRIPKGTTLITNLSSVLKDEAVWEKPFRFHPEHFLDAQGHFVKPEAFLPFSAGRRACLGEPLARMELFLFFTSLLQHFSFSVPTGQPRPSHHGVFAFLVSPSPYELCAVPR
# Cytochrome P450 2C9, sequence (P11712 whole entry): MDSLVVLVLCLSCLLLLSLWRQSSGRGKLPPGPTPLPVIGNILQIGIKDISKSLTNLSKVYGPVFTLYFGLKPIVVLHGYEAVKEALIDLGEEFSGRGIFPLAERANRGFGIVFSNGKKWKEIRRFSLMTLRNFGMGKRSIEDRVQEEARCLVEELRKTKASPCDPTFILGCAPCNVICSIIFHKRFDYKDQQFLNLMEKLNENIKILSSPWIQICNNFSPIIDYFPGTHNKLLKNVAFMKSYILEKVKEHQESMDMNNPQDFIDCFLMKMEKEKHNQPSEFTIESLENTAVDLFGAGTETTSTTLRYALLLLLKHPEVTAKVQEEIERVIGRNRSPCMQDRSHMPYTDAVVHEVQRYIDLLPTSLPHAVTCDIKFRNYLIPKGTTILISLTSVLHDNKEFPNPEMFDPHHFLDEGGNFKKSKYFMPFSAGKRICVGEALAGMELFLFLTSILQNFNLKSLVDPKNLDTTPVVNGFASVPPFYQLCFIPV
# Cytochrome P450 2C19, sequence (P33261 whole entry): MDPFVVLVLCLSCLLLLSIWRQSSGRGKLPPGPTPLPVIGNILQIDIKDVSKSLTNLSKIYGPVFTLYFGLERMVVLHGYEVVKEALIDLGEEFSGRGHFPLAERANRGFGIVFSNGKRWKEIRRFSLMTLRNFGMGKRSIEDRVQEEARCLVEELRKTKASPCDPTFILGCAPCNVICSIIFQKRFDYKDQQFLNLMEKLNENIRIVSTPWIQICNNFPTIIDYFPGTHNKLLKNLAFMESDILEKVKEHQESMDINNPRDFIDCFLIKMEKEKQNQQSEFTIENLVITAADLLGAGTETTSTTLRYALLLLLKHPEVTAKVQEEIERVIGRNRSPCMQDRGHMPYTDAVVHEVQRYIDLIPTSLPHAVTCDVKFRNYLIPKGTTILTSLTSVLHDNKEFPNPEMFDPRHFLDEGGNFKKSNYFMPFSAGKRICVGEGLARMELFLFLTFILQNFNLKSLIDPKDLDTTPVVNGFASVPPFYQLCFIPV
# Cytochrome P450 3A4, sequence (P08684 whole entry): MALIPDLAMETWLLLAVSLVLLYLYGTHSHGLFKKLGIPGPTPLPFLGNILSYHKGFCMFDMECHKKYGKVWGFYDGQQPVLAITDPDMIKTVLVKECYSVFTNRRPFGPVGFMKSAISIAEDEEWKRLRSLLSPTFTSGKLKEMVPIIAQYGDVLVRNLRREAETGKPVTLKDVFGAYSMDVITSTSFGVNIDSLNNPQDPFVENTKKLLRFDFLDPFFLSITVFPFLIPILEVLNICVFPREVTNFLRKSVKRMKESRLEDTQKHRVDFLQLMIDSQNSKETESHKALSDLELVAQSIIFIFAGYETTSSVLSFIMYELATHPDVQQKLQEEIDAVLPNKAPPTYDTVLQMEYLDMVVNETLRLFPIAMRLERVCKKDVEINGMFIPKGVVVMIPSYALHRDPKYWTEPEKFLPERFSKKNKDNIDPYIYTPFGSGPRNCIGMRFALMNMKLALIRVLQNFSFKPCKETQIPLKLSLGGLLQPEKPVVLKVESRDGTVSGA
Compound,Log Ki [1],Log Ki [2],Log Ki [3],pKi [4],pKi [5],pKi [6],pIC50 (Cytochrome P450 2C9),pIC50 (Cytochrome P450 2D6),pIC50 (Cytochrome P450 2C19),pIC50 (Cytochrome P450 3A4),pIC50 (Cytochrome P450 1A2 [7]),ED50 (Rattus norvegicus [8]) [mg/kg],Selectivity [9],Selectivity [10],pKi [11],ED50 (Rattus norvegicus [12]),pIC50 (Cytochrome P450 1A2 [13]),ED50 (Rattus norvegicus [14]) [mg/kg],ED50 (Rattus norvegicus [15])
COc1cc2c(cc1C(F)(F)F)N(C(=O)Nc1ccc(-c3ccccc3)nc1)CC2,Insoluble,Insoluble,Insoluble,–,–,–,–,–,–,–,–,–,–,–,–,–,–,–,–
COc1cc2c(cc1C(F)(F)F)N(C(=O)Nc1cc(F)cc(-c3cccnc3)c1)CC2,–,–,–,6.90,9.00,8.00,4.09,4.68,< 4.00,5.05,4.55,0.7,130,10,–,–,–,–,–
COc1cc2c(cc1C(F)(F)F)N(C(=O)Nc1ccc(-c3cccnc3)nc1)CC2,–,–,–,< 5.00,8.30,–,–,–,–,–,5.15,–,> 2000,2,8.00,inactive,–,–,–
Cc1cc2c(cc1C(F)(F)F)N(C(=O)Nc1ccc(Oc3cccnc3C)nc1)CC2 [SB-243213],–,–,–,6.80,9.00,7.00,4.64,< 4.00,< 4.00,< 4.00,–,0.7,160,100,–,–,< 4.00,–,–
COc1cc2c(cc1C(F)(F)F)N(C(=O)Nc1cncc(-c3cnccc3C)c1)CC2,–,–,–,7.00,9.40,–,–,–,–,–,6.70,–,250,15,8.20,–,–,5,–
COc1cc2c(cc1C(F)(F)F)N(C(=O)Nc1ccc(C(C)(C)C)c(-c3cccnc3)c1)CC2,–,–,–,6.00,8.50,7.40,–,–,–,–,–,–,320,13,–,–,–,–,inactive
